Data taken from ChEMBL document CHEMBL3085708, “Identification and profiling of 3,5-dimethyl-isoxazole-4-carboxylic acid [2-methyl-4-((2S,3'S)-2-methyl-[1,3']bipyrrolidinyl-1'-yl)phenyl] amide as histamine H(3) receptor antagonist for the treatment of depression” (Bioorg Med Chem Lett, 2013).
Calls of active or inactive are those of the source. No cut-off for these calls is given here.

How the values were obtained:
[1] = Dissociation constant, pKa of the compound; type: physicochemical
[2] = molecular target: Histamine receptor H3 (Macaca mulatta, UniProt Q865E1); assay: Displacement of [3H]N-alpha-methylhistamine from recombinant rhesus monkey histamine H3 receptor transfected in CHO cells after 1 hr by scintillation counting analysis; type: cell-based
Histamine receptor H3, sequence (Q865E1 whole entry): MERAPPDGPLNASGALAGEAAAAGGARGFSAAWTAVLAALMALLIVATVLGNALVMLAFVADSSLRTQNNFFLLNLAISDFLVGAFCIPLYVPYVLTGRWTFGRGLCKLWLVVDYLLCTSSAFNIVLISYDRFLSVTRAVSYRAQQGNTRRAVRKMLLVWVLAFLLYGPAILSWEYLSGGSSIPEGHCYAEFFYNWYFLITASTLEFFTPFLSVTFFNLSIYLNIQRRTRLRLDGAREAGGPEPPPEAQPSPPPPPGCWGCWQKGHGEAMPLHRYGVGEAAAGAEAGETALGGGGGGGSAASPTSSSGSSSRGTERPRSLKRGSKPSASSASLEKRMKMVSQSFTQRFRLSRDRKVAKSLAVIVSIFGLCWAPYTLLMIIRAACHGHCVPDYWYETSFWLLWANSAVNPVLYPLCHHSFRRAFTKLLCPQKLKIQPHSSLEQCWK
Method in brief: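 Membranes from CHO cells stably expressing recombinant rhesus monkey H3 receptor; displacement of [3H]N-α-methyl-histamine, reported as Ki.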

[3] = test system: Rattus norvegicus; assay: Antidepression-like activity in rat assessed as decrease in immobility time at 60 mg/kg, po by forced swimming test; type: functional, organism-based; set-up: dose 60 mg/kg
Method in brief: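 Rat forced-swim test, immobility time as read-out. Test agent given po in MC/0.6% + H2O at 1, 3 and 10 mg/kg; imipramine reference at 60 mg/kg po.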

Compound | pKa [1] | Ki [2] | Activity [3]
Cc1nc(N2CC[C@H](N3CCC[C@@H]3C)C2)ccc1NC(=O)Cc1ccccc1 | 9.9 | – | –
Cc1cc(N2CC[C@H](N3CCC[C@@H]3C)C2)ccc1NC(=O)c1ccco1 | 10.1 | – | –
CN(C)CCCN1c2ccccc2CCc2ccccc21 | – | – | Active
Cc1nc(N2CC[C@H](N3CCC[C@@H]3C)C2)ccc1NC(=O)c1cccc2ccccc12 | 9.9 | – | –
Cc1nc(N2CC[C@H](N3CCC[C@@H]3C)C2)ccc1NC(=O)c1ccccc1 | 9.9 | 3 nM | –
Cc1nc(N2CC[C@H](N3CCC[C@@H]3C)C2)ccc1NS(=O)(=O)c1ccc(F)c(F)c1 | 10 | – | –

Continued, in another order:

pKa [1] | Ki [2] | Compound | Activity [3]
10.1 | – | Cc1cc(C(=O)Nc2ccc(N3CC[C@H](N4CCC[C@@H]4C)C3)cc2C)on1 | –
10.1 | 1.4 nM | Cc1cccc(C(=O)Nc2ccc(N3CC[C@H](N4CCC[C@@H]4C)C3)cc2C)n1 | –
10.1 | – | Cc1nc(C(=O)Nc2ccc(N3CC[C@H](N4CCC[C@@H]4C)C3)cc2C)co1 | –
10.1 | – | Cc1cc(N2CC[C@H](N3CCC[C@@H]3C)C2)ccc1NC(=O)c1cc(F)ccc1C | –
10.1 | – | Cc1cc(N2CC[C@H](N3CCC[C@@H]3C)C2)ccc1NC(=O)c1cc(C)n(C)n1 | –
10.1 | – | Cc1cc(N2CC[C@H](N3CCC[C@@H]3C)C2)ccc1NC(=O)c1ccoc1 | –
12.1 | – | Cc1cc(C(=O)Nc2ccc(N3CC[C@H](N4CCC[C@@H]4C)C3)cc2C)n[nH]1 | –
